Measurements taken from ChEMBL document CHEMBL1141800, “Xenia diterpenoids from the formosan soft coral Xenia blumi” (2005).
Converted amounts (≈) assume the structure as drawn.

Key:
[1] = test system: P388; assay: Cytotoxicity against mouse P388 cells; assay type: functional; conditions: read-out: ED50 (the source's name)
How it was run: (§1)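 In vitro cytotoxicity assay against cultured HT-29 (human colon adenocarcinoma) and P-388 (mouse lymphocytic leukemia) cells; P-388 line was supplied by an outside academic lab. Potency is reported as ED50 in μg/mL.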

[2] = test system: HT-29; assay: Cytotoxicity against human HT-29 cells; assay type: functional; conditions: read-out: ED50 (the source's name); how it was run: as §1

SMILES | EC50 [1] | EC50 [2]
COC(=O)[C@@H]1[C@@H](/C(=C\C=C\C(C)(C)O)COC(C)=O)CC[C@@]2(C)C[C@]1(O)CC[C@H]2O | > 20 µg/mL | > 20 µg/mL
C=C1CC[C@@H]2O[C@@]2(C)CC[C@@H]2/C(=C\C=C\C(C)(C)O)C(=O)OC[C@@H]12 | 6.9 µg/mL (≈ 20.8 µM) | 8.6 µg/mL (≈ 25.9 µM)
C=C1CC[C@@](C)(C=O)CC[C@@H]2/C(=C\C=C\C(C)(C)O)COC(=O)[C@@H]12 | 3.3 µg/mL (≈ 9.93 µM) | 4.6 µg/mL (≈ 13.8 µM)
C=C1CC/C=C(\C)CC[C@@H]2/C(=C/C=C/C(C)(C)O)C(=O)OC[C@@H]12 | > 20 µg/mL | 8.7 µg/mL (≈ 27.5 µM)
C=C1CC(=O)/C=C(/C)CC[C@@H]2/C(=C/C=C/C(C)(C)O)C(=O)OC[C@@H]12 | 0.2 µg/mL (≈ 0.605 µM) | 0.5 µg/mL (≈ 1.51 µM)
C=C1CC[C@@H]2O[C@@]2(C)CC[C@@H]2C([C@@H](OC(C)=O)[C@H](C=C(C)C)OC(C)=O)=CO[C@H](OC(C)=O)[C@@H]12 | > 20 µg/mL | > 20 µg/mL
C=C1CC[C@@H]2O[C@@]2(C)CC[C@@H]2/C(=C/C=C/C(C)(C)O)C(=O)OC[C@@H]12 | 4.7 µg/mL (≈ 14.1 µM) | 5.6 µg/mL (≈ 16.8 µM)
C=C1CC[C@H](O)C(=C)CC[C@@H]2/C(=C\C=C\C(C)(C)O)COC(=O)[C@@H]12 | 3.7 µg/mL (≈ 11.1 µM) | 4.9 µg/mL (≈ 14.7 µM)
